Assay results taken from ChEMBL document CHEMBL1148449, “Discovery, modeling, and human pharmacokinetics of N-(2-acetyl-4,6-dimethylphenyl)-3-(3,4-dimethylisoxazol-5-ylsulfamoyl)thiophene-2-carboxamide (TBC3711), a second generation, ETA selective, and orally bioavailable endothelin antagonist” (J Med Chem, 2004).
Where a SMILES comes first, the peptide text is derived from it. [ ]: non-standard residue; d: D form. The star is where a group is joined. Piperazinyl(4-Ph) = c1ccc(N2CCN(*)CC2)cc1; dGly(2-thienyl) = N[C@@H](C(=O)O)c1cccs1

Experiments:
[1] = Compound was evaluated for oral bioavailability in rats; details: rat, in vivo
[2] = biological target: Endothelin-1 receptor (Homo sapiens) (UniProt P25101); test: Selectivity towards endothelin A receptor in human.
[3] = Compound was evaluated for area under the curve expressed as (h*ug/ml); format: ADME, organism-based; design: concentration or dose not given beside the values; details: rat, in vivo
Procedure, shortened: (§1)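 Rats given 50 mg/kg orally. Plasma was separated at once by centrifugation and stored at -80 °C. Proteins were precipitated with acetonitrile and drug measured by HPLC to give Cmax, AUC and t1/2.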

[4] = Cmax in rat plasma after oral dose (50 mg/Kg); format: ADME, organism-based; design: dose 50 mg/Kg, route oral; procedure, shortened: as §1
[5] = biological target: T1, Endothelin-1 receptor (Homo sapiens, UniProt P25101); test: Displacement of [125I]ET-1 from Endothelin A receptor
T1 sequence (P25101 whole entry): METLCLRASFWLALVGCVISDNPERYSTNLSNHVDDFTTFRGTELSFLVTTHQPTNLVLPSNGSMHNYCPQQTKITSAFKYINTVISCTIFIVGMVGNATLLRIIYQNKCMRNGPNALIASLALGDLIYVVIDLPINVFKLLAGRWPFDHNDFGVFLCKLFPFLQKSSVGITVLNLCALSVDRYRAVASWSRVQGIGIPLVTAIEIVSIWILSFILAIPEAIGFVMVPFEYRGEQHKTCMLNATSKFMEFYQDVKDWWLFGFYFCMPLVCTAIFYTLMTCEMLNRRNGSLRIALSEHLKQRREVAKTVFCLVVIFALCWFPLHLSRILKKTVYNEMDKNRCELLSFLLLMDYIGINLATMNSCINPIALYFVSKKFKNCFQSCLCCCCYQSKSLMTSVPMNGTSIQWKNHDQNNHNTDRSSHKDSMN

[6] = Half life period was determined; format: ADME, organism-based; details: rat, in vivo; procedure, shortened: as §1
[7] = biological target: Endothelin receptor (Rattus norvegicus) (UniProt P26684+P21451); test: Selectivity for endothelin A receptor over endothelin receptor B; format: protein assay
[8] = Maximal plasma concentration in rat after oral administration at 50 mg/kg; format: ADME, organism-based; design: dose 50 mg/kg, route oral; procedure, shortened: as §1
[9] = Half life period was evaluated in rat; 0.5-1.0; format: ADME, organism-based; details: in vivo
[10] = biological target: T2, Endothelin-1 receptor (Rattus norvegicus, UniProt P26684); test: Binding affinity towards Endothelin A receptor
T2 sequence (P26684 whole entry): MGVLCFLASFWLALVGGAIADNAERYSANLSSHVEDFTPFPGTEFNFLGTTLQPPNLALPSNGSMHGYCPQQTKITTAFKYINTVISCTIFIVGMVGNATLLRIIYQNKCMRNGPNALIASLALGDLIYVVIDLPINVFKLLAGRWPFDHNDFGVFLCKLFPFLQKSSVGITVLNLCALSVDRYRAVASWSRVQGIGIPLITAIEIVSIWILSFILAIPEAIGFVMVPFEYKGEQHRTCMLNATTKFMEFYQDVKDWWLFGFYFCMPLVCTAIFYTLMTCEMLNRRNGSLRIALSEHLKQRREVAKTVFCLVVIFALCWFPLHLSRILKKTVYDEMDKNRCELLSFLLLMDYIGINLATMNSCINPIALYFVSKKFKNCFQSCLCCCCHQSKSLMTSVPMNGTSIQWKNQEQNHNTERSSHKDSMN

Endothelin receptor (Rattus norvegicus), sequence (P21451 whole entry, looked up, one chain of several): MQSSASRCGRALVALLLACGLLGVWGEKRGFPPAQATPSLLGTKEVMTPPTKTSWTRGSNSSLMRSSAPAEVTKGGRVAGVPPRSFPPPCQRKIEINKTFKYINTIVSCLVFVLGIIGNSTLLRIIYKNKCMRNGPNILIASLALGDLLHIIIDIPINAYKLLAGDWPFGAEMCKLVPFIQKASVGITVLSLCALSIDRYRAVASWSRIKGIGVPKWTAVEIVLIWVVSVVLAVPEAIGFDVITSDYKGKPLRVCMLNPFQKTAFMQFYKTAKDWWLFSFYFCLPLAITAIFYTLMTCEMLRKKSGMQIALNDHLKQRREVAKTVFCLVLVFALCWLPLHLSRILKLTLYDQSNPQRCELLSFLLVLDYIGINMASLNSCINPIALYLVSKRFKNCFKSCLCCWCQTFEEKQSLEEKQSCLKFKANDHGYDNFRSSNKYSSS

CC(=O)c1cc(C)cc(C)c1NC(=O)c1sc(C)cc1S(=O)(=O)Nc1onc(C)c1Cl
bioavailability [1]: 49%
Selectivity [2]: 4500
AUC [3]: 327 µg·h/mL
Cmax [4]: 68900 ng/mL
IC50 [5]: 210 pM
half-life [6]: 2.7 h

CC(C)C[C@@H]1NC(=O)[C@@H](C(C)C)NC(=O)[C@@H]2CCCN2C(=O)[C@@H](CC(=O)O)NC(=O)[C@@H](Cc2c[nH]c3ccccc23)NC1=O [BQ-123] (cyclo(L[dW][dD]P[dV]))
Selectivity [7]: 818
IC50 [5]: 22000 pM

Cc1cc(C)c(NC(=O)c2sccc2S(=O)(=O)Nc2onc(C)c2Cl)c(S(C)(=O)=O)c1
Selectivity [2]: 325000
Cmax [8]: 10300 ng/mL
AUC [3]: 28.2 µg·h/mL
IC50 [5]: 30 pM
half-life [6]: 1.7 h

Cc1cc(C)c(NC(=O)c2sccc2S(=O)(=O)Nc2onc(C)c2Cl)c(-c2ncco2)c1
Selectivity [2]: 119000
AUC [3]: 362 µg·h/mL
Cmax [4]: 66000 ng/mL
IC50 [5]: 80 pM
half-life [6]: 5.3 h

Cc1cc(C)c(N(C)C)c(C)c1NC(=O)c1sccc1S(=O)(=O)Nc1onc(C)c1Cl
Cmax [4]: 3200 ng/mL

C/C(=N\O)c1cc(C)cc(C)c1NC(=O)c1sccc1S(=O)(=O)Nc1onc(C)c1Cl
Selectivity [2]: 24500
AUC [3]: 39.5 µg·h/mL
Cmax [4]: 6920 ng/mL
IC50 [5]: 20 pM
half-life [6]: 5.2 h

Cc1cc(C)c(NC(=O)c2sccc2S(=O)(=O)Nc2onc(C)c2Cl)c(C(=O)O)c1
Selectivity [2]: 600
IC50 [5]: 2620 pM

Cc1cc(C)c(NC(=O)c2sccc2S(=O)(=O)Nc2onc(C)c2Cl)c(Cl)c1
Selectivity [2]: 166000
AUC [3]: 172 µg·h/mL
Cmax [4]: 47500 ng/mL
IC50 [5]: 90 pM
half-life [6]: 2.6 h

Cc1cc(C)c(NC(=O)c2sccc2S(=O)(=O)Nc2onc(C)c2Cl)c(-c2ccccc2)c1
Selectivity [2]: 1900
IC50 [5]: 1470 pM

CC(C)C[C@@H]1NC(=O)[C@@H](c2cccs2)NC(=O)[C@H](CC(=O)[O-])NC(=O)[C@H](CC(=O)N2CCN(c3ccccc3)CC2)NC(=O)[C@@H](CC(=O)[O-])NC(=O)[C@@H](Cc2c[nH]c3ccccc23)NC1=O.[Na+].[Na+] (cyclo(D(Piperazinyl(4-Ph))D[dGly(2-thienyl)]L[dW][dD]))
Selectivity [7]: 540
half-life [9]: 1 h

Cc1cc(C)c(NC(=O)c2sccc2S(=O)(=O)Nc2onc(C)c2Cl)c(C)c1C#N
Cmax [4]: 17300 ng/mL

Cc1cc(C)c(NC(=O)c2sccc2S(=O)(=O)Nc2onc(C)c2Cl)c(C#N)c1C
Selectivity [2]: 608000
AUC [3]: 373 µg·h/mL
Cmax [4]: 45700 ng/mL
IC50 [5]: 50 pM
half-life [6]: 5.11 h

CCCS(=O)(=O)c1cc(C)cc(C)c1NC(=O)c1sccc1S(=O)(=O)Nc1onc(C)c1Cl
Selectivity [2]: 6100
AUC [3]: 5.9 µg·h/mL
Cmax [4]: 2900 ng/mL
IC50 [5]: 60 pM
half-life [6]: 1.3 h

Cc1cc(-c2ncco2)cc(C)c1NC(=O)c1sccc1S(=O)(=O)Nc1onc(C)c1Cl
Selectivity [2]: 1900
IC50 [5]: 1270 pM

Cc1cc(C)c(NC(=O)c2sccc2S(=O)(=O)Nc2onc(C)c2Cl)c(C(=O)N(C)CC(C)(C)C)c1
Selectivity [2]: 15900
IC50 [5]: 680 pM

Cc1cc(C)c(NC(=O)c2sccc2S(=O)(=O)Nc2onc(C)c2Cl)c(C(=O)C2CCCCC2)c1
Selectivity [2]: 13000
IC50 [5]: 1370 pM

Cc1cc(C)c(NC(=O)c2sccc2S(=O)(=O)Nc2onc(C)c2Cl)c(C)c1
Selectivity [2]: 7000
IC50 [5]: 150 pM

CCCCc1ccc2c(n1)[C@@H](c1ccc(OC)cc1C[C@H](C)C(=O)O)[C@H](C(=O)O)[C@H]2c1ccc2c(c1)OCO2
bioavailability [1]: 40%
Selectivity [7]: 3
Ki [10]: 34 pM

Cc1cc(C)c(NC(=O)c2sccc2S(=O)(=O)Nc2onc(C)c2Cl)c(C(=O)C2CC2)c1
Selectivity [2]: 331000
AUC [3]: 365 µg·h/mL
Cmax [4]: 53400 ng/mL
IC50 [5]: 30 pM
half-life [6]: 5.4 h

COc1c(C)cc(C)c(NC(=O)c2sccc2S(=O)(=O)Nc2onc(C)c2Cl)c1C
Cmax [4]: 4000 ng/mL
